Experimental findings from ChEMBL document CHEMBL4385626, “SAR optimization studies on modified salicylamides as a potential treatment for acute myeloid leukemia through inhibition of the CREB pathway” (Bioorg Med Chem Lett, 2019) are described below.

The subject of one data set is Jurkat. Nature of the data set: Cytotoxicity against human Jurkat cells incubated for 3 days by CellTiter-Glo luminescent assay. Type of data set: functional, cell-based. The following applies: 72 h. Put shortly:
(§1)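 CellTiter-Glo viability read-out on leukemia cell lines. IC50 reported as the average of triplicates.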
Background: ATP-based viability assays read luminescence as a measure of living cells.

Data set [1] relates to HL-60. Nature of the data set: Induction of cell cycle arrest in human HL60 cells assessed as G2 phase at 1 uM incubated for 1 day by DAPI staining based flow cytometric analysis (reference value: 21.4 +/- 0.42%). Type of data set: functional. (In general: In flow cytometry, cells or beads pass a laser one at a time.)
Data set [2] in a line: Clearance in NSG mouse at 2 mg/kg, iv measured after 7 to 150 mins by LC/MS/MS analysis. Type of data set: ADME, organism-based. The settings on record: in vivo. Put shortly:
(§2)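 Single IV dose of 2 mg/kg to NSG mice (NOD.Cg-Prkdc scid Il2rg tm1Wjl/SzJ), vehicle DMSO/Kolliphor EL/water (3/5/82). Compound levels measured in plasma at various times after injection. PK parameters derived from the plasma time-concentration profiles.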

Data set [3] concerns HL-60. Kind of data set: Induction of apoptosis in human HL60 cells assessed as late apoptotic cells at 1 uM incubated for 1 day by AnnexinV/DAPI double staining based flow cytometric analysis (reference value: 1.2 +/- 0.03%). Type of data set: functional.
A short description of data set [4]: Elimination half life in NSG mouse at 2 mg/kg, iv measured after 7 to 150 mins by LC/MS/MS analysis. Type of data set: ADME, organism-based. The settings on record: in vivo, read-out: beta t1/2 (converted). Put shortly: as §2
In another data set the test system is Bone marrow cell. Kind of data set: Cytotoxicity against human bone marrow cells incubated for 3 days by CellTiter-Glo luminescent assay. Type of data set: cell-based. The settings on record: 72 h.
The test system of data set [5] is HL-60. Kind of data set: Induction of apoptosis in human HL60 cells assessed as PARP cleavage level at 1 uM incubated for 1 day by DAPI staining based flow cytometric analysis (reference value: 1.2 +/- 0.1%). Type of data set: functional.
Data set [6] in a line: MRT (0 to infinity) in NSG mouse at 2 mg/kg, iv measured after 7 to 150 mins by LC/MS/MS analysis. Type of data set: ADME, organism-based. The settings on record: in vivo. Put shortly: as §2
The nature of data set [7]: Apparent volume of distribution in NSG mouse at 2 mg/kg, iv measured after 7 to 150 mins by LC/MS/MS analysis. The following applies: in vivo. Type of data set: ADME, organism-based. Put shortly:
as §2

The species named for data set [8] is Homo sapiens. Nature of the data set: Inhibition of CBP KIX domain (unknown origin) binding to BODIPY-labeled phosphorylated CREB KID domain (unknown origin) interaction pre-incubated for 30 mins by fluorescence polarization assay. In outline:
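Fluorescence polarization with BODIPY-labeled phosphorylated CREB KID domain and the CBP KIX domain. Polarization reports the degree of KIX-KID binding.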
Background: Polarisation of emitted light reports the rotation of a fluorescent probe.

Data set [9] can be described thus: AUC (0 to infinity) in NSG mouse at 2 mg/kg, iv measured after 7 to 150 mins by LC/MS/MS analysis. Type of data set: ADME, organism-based. Set-up: dose 2 mg/kg, time infinity, route intravenous. The following applies: in vivo. In outline: as §2
The species named for data set [10] is Homo sapiens. Kind of data set: Inhibition of CREB in human HL60 cells assessed as downregulation of POLD2 gene expression at 1 uM incubated for 1 day by RT-qPCR analysis. Type of data set: cell-based. In outline:
(§3)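 HL60 cells given 1 μM compound for 1 d. RFC3 and POLD2 mRNA measured by RT-qPCR and normalized to 7SL lncRNA. Results given as mean of three independent experiments ± SEM.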

Data set [11] deals with HL-60. Kind of data set: Induction of cell cycle arrest in human HL60 cells assessed as M phase at 1 uM incubated for 1 day by DAPI staining based flow cytometric analysis (reference value: 2.64 +/- 0.06%). Type of data set: functional.
The nature of data set [12]: Inhibition of KIX-RLucC fused CBP (unknown origin) binding to KID-RLucN fused CREB (unknown origin) transfected in human HEK293 cells preincubated with compound 30 mins before forskolin addition and measured after 90 mins in presence of coelenterazine by split Renilla luciferase complementation assay.
The nature of data set [13]: Volume of distribution at steady state in NSG mouse at 2 mg/kg, iv measured after 7 to 150 mins by LC/MS/MS analysis. Type of data set: ADME, organism-based. The settings on record: in vivo. Put shortly:
as §2

In the next data set the test system is NALM-6. Kind of data set: Cytotoxicity against human NALM6 cells incubated for 3 days by CellTiter-Glo luminescent assay. Type of data set: functional, cell-based. The following applies: NALM-6, 72 h. Put shortly: as §1
Data set [14] is described as follows: Metabolic stability in mouse liver microsomes assessed as half life in presence of NADPH by LC-MS/MS analysis. Type of data set: ADME, Microsome.
Data set [15] deals with HL-60. Nature of the data set: Cytotoxicity against human HL60 cells incubated for 3 days by CellTiter-Glo luminescent assay. Type of data set: functional, cell-based. The settings on record: HL-60, 72 h. Put shortly: as §1
Data set [16] relates to HL-60. Nature of the data set: Induction of cell cycle arrest in human HL60 cells assessed as accumulation at G1 phase at 1 uM incubated for 1 day by DAPI staining based flow cytometric analysis (reference value: 48.37 +/- 0.15%). Type of data set: functional.
The subject of a further data set is KG-1. Kind of data set: Cytotoxicity against human KG1 cells incubated for 3 days by CellTiter-Glo luminescent assay. Type of data set: functional, cell-based. The settings on record: KG-1, 72 h. In outline:
as §1

The nature of data set [17]: AUC (0 to t) in NSG mouse at 2 mg/kg, iv measured after 7 to 150 mins by LC/MS/MS analysis. The following applies: in vivo. Type of data set: ADME, organism-based. In outline: as §2
The test system of data set [18] is HL-60. Nature of the data set: Induction of apoptosis in human HL60 cells assessed as early apoptotic cells at 1 uM incubated for 1 day by AnnexinV/DAPI double staining based flow cytometric analysis (reference value: 3.2 +/- 0.1%). Type of data set: functional.
For data set [19], the species on record is Homo sapiens. Kind of data set: Inhibition of CREB in human HL60 cells assessed as downregulation of RFC3 gene expression at 1 uM incubated for 1 day by RT-qPCR analysis. Type of data set: cell-based. Put shortly:
as §3

A short description of data set [20]: Plasma concentration in NSG mouse at 2 mg/kg, iv measured after 7 to 150 mins by LC/MS/MS analysis. Type of data set: ADME, organism-based. The settings on record: in vivo. In outline: as §2
Data set [21] deals with HL-60. Kind of data set: Induction of cell cycle arrest in human HL60 cells assessed as S phase at 1 uM incubated for 1 day by DAPI staining based flow cytometric analysis (reference value: 27.5 +/- 0.57%). Type of data set: functional.
A short description of data set [22]: Metabolic stability in human liver microsomes assessed as half life in presence of NADPH by LC-MS/MS analysis. Type of data set: ADME, Microsome.
Data set [23] has as its system HL-60. Kind of data set: Induction of cell cycle arrest in human HL60 cells assessed as cyclin B expression in G2 phase by measuring as fluorescence intensity level at 1 uM incubated for 1 day by flow cytometric analysis (reference value: 1196.33 +/- 40.48). Type of data set: functional.

The source made the active and inactive calls. The calls are words filed in the database; no cut-off is given here.

As a reminder, the IC50 is the midpoint of a concentration-inhibition curve. As usually defined, the MRT inf is a mean duration of stay, worked out from the concentration-time curve. The term AUC(0-inf) denotes total exposure, with the tail of the curve extrapolated. Low readings indicate low exposure, high ones high exposure. The AUC(0-t) is exposure summed from dosing to a finite time, without extrapolation to infinity. A high value points to more exposure. `O=C(Nc1cc(C(F)(F)F)cc(C(F)(F)F)c1)c1cc(Br)c(-c2ccccc2)cc1O`: the IC50 is 680 nM in the data set with Jurkat; greater than 10000 nM in the data set with Bone marrow cell; 1550 nM in [12]; 840 nM with NALM-6; 430 nM in the data set on HL-60 [15]; 300 nM in the data set with KG-1. Further, the Activity is given as 14.37% in the data set with HL-60 [1]; 30.9% in the data set on HL-60 [3]; 58.1% with HL-60 [5]; 1.23% in the data set on HL-60 [11]; 69.77% with HL-60 [16]; 8.8% in the data set with HL-60 [18]. Also, the Activity with HL-60 [21] is 14.27%. This compound also showed a CL in [2] of 0.00086 mg/ng/mL/h. Besides, the half-life in data set [4] is 2.05 h; in data set [14] it was 2.65 h; in data set [22], 2.65 h. The MRT inf in data set [6] turned out to be 1.02 h. Further, the Vz in [7] stood at 0.003 mg/ng/mL. The inhibition entry in the data set listed under Homo sapiens [8], in the data set filed under Homo sapiens [10] and in the data set listed under Homo sapiens [19] was “Active” throughout. The same compound registered an AUC(0-inf) in data set [9] of 2330 ng·h/mL. The Vdss in data set [13] was found to be 0.00087 mg/ng/mL. This compound came in with an AUC(0-t) in [17] of 2250 ng·h/mL. In data set [20], this compound returned a Cp of 19 ng/mL.

Turning to `N#Cc1ccc(NC(=O)c2ccc3cccnc3c2O)cc1`, the half-maximal inhibitory concentration (IC50) with Jurkat stood at 180 nM; in the data set on Bone marrow cell, 3070 nM; in the data set on NALM-6 it was 130 nM; in the data set on HL-60 [15], 370 nM; in the data set with KG-1, 2320 nM. The same compound gave a CL in [2] of 0.00049 mg/ng/mL/h. Moreover, the Activity amounted to 3% with HL-60 [3], 17.3% in the data set on HL-60 [5], 6.3% in the data set with HL-60 [18] and 33.7% in the data set with HL-60 [21]. Besides, the half-life was 1.39 h in [4], 2.61 h in data set [14] and 2.07 h in data set [22]. Moreover, in data set [6], the MRT inf came to 0.458 h. For the same compound, the Vz in data set [7] worked out at 0.00098 mg/ng/mL. In data set [9], this compound returned an AUC(0-inf) of 4090 ng·h/mL. Moreover, the inhibition entry in the data set filed under Homo sapiens [10] and in the data set listed under Homo sapiens [19] was “inactive” each time. The compound also showed a Vdss in data set [13] of 0.00022 mg/ng/mL. Besides, the FI with HL-60 [23] is recorded as 875.33. In [17], this compound came in with an AUC(0-t) of 4070 ng·h/mL.
